Mdm2-MdmX inh: inhibitors of human Mdm2-MdmX association, primary screen, cell-based, luminescence, split luciferase, SaOS-2, uHTS | hit rate 3% among 330,000 | SaOS-2 split-luciferase Mdm2/MdmX complementation | Protein Mdm4 (Homo sapiens) + E3 ubiquitin-protein ligase Mdm2 (Homo sapiens), … | inhibition, % at 8 µM;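 active means inhibition of at least 50% at 8 µM in the primary screen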
Target sequence (O15151 whole entry, looked up): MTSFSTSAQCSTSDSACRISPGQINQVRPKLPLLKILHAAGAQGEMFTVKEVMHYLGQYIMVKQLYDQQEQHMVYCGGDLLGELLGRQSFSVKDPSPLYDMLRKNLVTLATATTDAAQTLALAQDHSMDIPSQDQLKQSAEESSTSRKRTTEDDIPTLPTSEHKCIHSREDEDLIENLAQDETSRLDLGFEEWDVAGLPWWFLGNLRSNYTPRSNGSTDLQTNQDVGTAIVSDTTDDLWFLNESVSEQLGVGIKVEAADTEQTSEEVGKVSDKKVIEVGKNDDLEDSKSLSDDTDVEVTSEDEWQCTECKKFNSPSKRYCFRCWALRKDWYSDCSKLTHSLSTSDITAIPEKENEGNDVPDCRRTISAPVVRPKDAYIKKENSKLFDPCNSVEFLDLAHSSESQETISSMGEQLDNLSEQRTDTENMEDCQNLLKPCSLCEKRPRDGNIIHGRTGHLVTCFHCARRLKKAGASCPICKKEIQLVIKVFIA
Target sequence (Q00987 whole entry, looked up): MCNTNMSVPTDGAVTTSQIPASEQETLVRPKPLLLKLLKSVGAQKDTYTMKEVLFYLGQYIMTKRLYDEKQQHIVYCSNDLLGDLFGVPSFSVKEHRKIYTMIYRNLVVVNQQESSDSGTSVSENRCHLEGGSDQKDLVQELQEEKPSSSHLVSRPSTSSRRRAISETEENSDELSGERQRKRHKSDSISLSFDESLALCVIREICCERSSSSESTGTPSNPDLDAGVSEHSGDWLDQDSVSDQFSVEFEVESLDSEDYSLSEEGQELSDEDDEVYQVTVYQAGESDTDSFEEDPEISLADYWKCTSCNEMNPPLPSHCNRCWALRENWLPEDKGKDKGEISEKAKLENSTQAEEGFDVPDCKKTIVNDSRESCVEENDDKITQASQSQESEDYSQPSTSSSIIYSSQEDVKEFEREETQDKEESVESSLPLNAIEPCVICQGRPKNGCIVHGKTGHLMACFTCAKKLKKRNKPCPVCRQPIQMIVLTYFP
Beta apoptosis: inhibitors of cytokine-induced beta cell apoptosis, primary screen, luminescence | INS-1E cytokine-induced death, ATP luminescence, 48 h; percent of positive-control rescue, neutral wells zero | protection from apoptosis, % (test concentration not listed) | hit rate 0.8% among 300,000;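 active means Every replicate reaches about 75%, or at least half do and their mean reaches it too, limit read from the data; inconclusive means At least half of replicates reach the limit but their mean does not; inactive means Under half of replicates reach the limit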;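 further: 0% = cytokine-treated negative control wells and 100% = positive control rescue; higher means more ATP so stronger rescue from cytokine killing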
T cruzi inh: inhibitors of intracellular T. cruzi growth, primary screen, luminescence, NIH3T3 host cells. T. cruzi beta-gal in NIH3T3, 90 h. inhibition, % (concentration not given with the values). hit rate 1.4% among 300,000. AID 1885, 2009;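 active means mean inhibition across valid replicates above about 55%, limit read from the data; inconclusive means mean below that limit but half or more replicates reach it; inactive means mean below it, under half of replicates reach it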;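 further: signal also drops with host cell toxicity which is not excluded here; 0% = plate median of DMSO wells and 100% = zero luminescence signal; higher percent means less beta-gal luminescence so fewer parasites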
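Assay system: NIH/3T3 fibroblasts plus reporter T. cruzi. Amount: NIH/3T3 cells, 5,000 per well. Buffer or medium: DMEM, 2% fetal bovine serum. Doses: compound pinned at 50 nL/well, DMSO. Schedule: ≥90 h infection period, 3 h prior cell attachment. Signal: luminescent β-galactosidase signal after 60 min lysis. Read-out: parasite load inhibition, %.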
Calb FLC: C. albicans growth inhibition with fluconazole, primary screen, CaCi-2 strain, Alamar Blue fluorescence. C. albicans CaCi-2 (fluconazole-resistant clinical isolate) + fluconazole, 48 h. hit rate 0.57% among 300,000. growth inhibition, % (no concentration beside the values). AID 1979, 2009;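 active means growth inhibition above about 58% in most replicates, limit read from the data, passing the limit was not always enough; inconclusive means exactly half the replicates above a set limit; inactive means most replicates below a set limit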;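 further: all wells also contain fluconazole at 8 µg/ml as a sub-toxic cotreatment; 0% = median of DMSO wells and 100% = median of geldanamycin control wells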
CSC inhib: cancer stem cell viability inhibitors, primary screen, luminescence. inhibition, % at 7.5 µM. cancer stem cell-like cells viability. AID 2717, 2010. hit rate 1.1% among 300,000; in the data active means inhibition above about 75%; inconclusive means no clear call, values can overlap the other calls; tested in HMLE shEcad cells
SKKanGAS inh: S. pyogenes SKKanGAS growth inhibitors in kanamycin, primary screen, streptokinase expression inhibitor project, SKKanGAS strain, BacTiter-Glo luminescence | 6 h | inhibition, % at 7.5 µM | hit rate 1.3% among 300,000 | AID 1662, 2009;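 active means mean replicate score, as percent of positive control median, at least 50; inconclusive means mean below 50 but one replicate at or above 50; inactive means mean and every replicate below 50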;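 further: strain carries kanamycin resistance gene driven by streptokinase promoter and grows in 40 µg/ml kanamycin; loss of luminescence reflects streptokinase promoter inhibition or plain growth inhibition; 0% = median of DMSO wells and 100% = positive control at its reference dose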
Mdm2-MdmX conf: Mdm2-MdmX complex disruptors, retested hits, confirmation, luminescence, single concentration | Mdm2-MdmX binding, luminescent assay | hit rate 55% among 10,000 | shares compounds with Mdm2-MdmX inh | inhibition, % at 8 µM | AID 489028, 2010; in the data active means inhibition above about 40%
FLuc counter: full-length luciferase signal inhibition, confirmation, counter-screen for Mdm2/MdmX interaction inhibitor project, cell-based, single concentration, SaOS-2; shares compounds with Mdm2-MdmX inh; SaOS-2 full-length luciferase counterscreen, luminescence; inhibition, % at 8 µM; hit rate 77% among 6,200;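 active means mean inhibition at 8 µM reaching about 37%, which flags the compound as non-specific, limit read from the data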;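 further: p53-null SaOS-2 cells with luciferase driven by a doxycycline-inducible promoter; compound on cells about two nights before reading with doxycycline added after day one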
* = called active by the depositor; u = inconclusive; x = not tested or not shown. Sampled rows, rich in hits. Any-hit rate of the full collection: about 5.7%.

SMILES	Mdm2-MdmX inh	Beta apoptosis	T cruzi inh	Calb FLC	CSC inhib	SKKanGAS inh	Mdm2-MdmX conf	others
O=C(c1cccs1)N(Cc1nc2sc3c(c2c(=O)[nH]1)CCCC3)C1CCCC1	87*	1	16	4	1	25	82*	FLuc counter=38*
COc1ccc(NC(=O)Cc2ccc(-c3ccccc3)cc2)cn1	52*	5	0	10	59	1	55*	FLuc counter=62*
Cn1nc(-c2ccc(N3CCOCC3)c(NS(=O)(=O)c3ccc(Cl)cc3)c2)c2ccccc2c1=O	67*	6	x	x	47	x	36	FLuc counter=38*
CC1Cc2ccccc2N1C(=O)CN(C)CC(=O)Nc1ccc(F)cc1 (stereo not drawn)	12	-1	x	x	x	x	x
COc1ccc(CNCCC(c2ccc(OC(C)C)cc2)c2ccccc2OC)cc1 (stereo not drawn)	97*	u	21	15	103*	2	54*	FLuc counter=68*
CCN(CC)S(=O)(=O)c1ccc(NN=C2CCN(C(C)C)CC2)c([N+](=O)[O-])c1	5	-3	27	-4	36	-5	x
COc1ccc(CCNC(=O)C2CCCN(c3ncnc4c3nc3n4CCCCC3)C2)c(OC)c1 (stereo not drawn)	30	4	7	10	x	7	x
CC1CCN(c2nc3ccccc3nc2C(C#N)C(=O)OC2CCCCC2)CC1 (stereo not drawn)	-7	-4	7	23	x	15	x
CCOc1ccc2nc(NC(=O)CSCC(=O)Nc3cc(C)on3)sc2c1	-23	-2	5	x	6	-15	x
CCOc1ccccc1NC(=O)Cn1nnc(-c2ccc(OCC)c(OCC)c2)n1	88*	x	2	1	x	-8	7
CC(C)(C)C1CCC(OCC(O)CN2CCN(c3ccccn3)CC2)CC1 (stereo not drawn)	2	-7	37	-3	60	-2	x
CCN(CC)C(=O)CN1C(=O)C2(OCC(C)(C)CO2)c2ccccc21	6	0	x	x	-20	x	x
Cc1nc2cc(-c3cccc(F)c3)nn2c(C)c1CCC(=O)NC(C)CCc1ccco1 (stereo not drawn)	27	x	39	2	-8	11	x
COc1ccc(-c2csc(NC(=S)NC(=O)c3ccc4ccccc4c3)n2)cc1OC	78*	15	-13	-2	37	4	11
CC(C)(C)OC(=O)NCCCC[C@H](NC(=O)c1[nH]cnc1C(=O)Nc1ccccc1)C(=O)OC(C)(C)C	38	27	46	21	x	34	x
COC(=O)c1c(NS(=O)(=O)Cc2ccccc2)sc2c1CCCC2	-53	-1	-13	3	-6	3	x
O=C(CN1C(=O)C(=O)N(C2CCCC2)C1=O)Nc1ccccc1OC(F)F	-28	-2	x	x	-10	x	x
CCS(=O)(=O)c1ncc(Cl)c(C(=O)Nc2ccc(S(=O)(=O)N3CCCC(C)C3)cc2)n1 (stereo not drawn)	99*	106*	56*	0	118*	37	99*	FLuc counter=51*
CCOC(=O)N1CCN(S(=O)(=O)c2ccc(C(=O)NNc3nc4c(C)cc(C)cc4s3)cc2)CC1	80*	97*	40	29	126*	22	70*	FLuc counter=48*
COC(=O)c1ccc(/C=C/C(=O)c2ccc(OC)cc2)cc1	-7	-1	-16	13	x	-5	x
O=C(Cc1csc(Nc2nc(=S)[nH]c3ccccc23)n1)NCc1ccccc1Cl	92*	62	1	13	x	-2	-11
CN(C)c1ccc(NC2=C(Cl)C(=O)c3ccccc3C2=O)cc1	100*	-21	51	x	147*	x	99*	FLuc counter=2
NC(=S)N/N=C/c1ccc(-c2cccc([N+](=O)[O-])c2)o1	-4	7	32	-8	0	-3	x
CCOC(=O)Cc1csc(NC(=O)c2ccc(Br)cc2)n1	27	x	-22	-2	-5	-3	x
NC(=S)N/N=C/c1ccc(Br)o1	5	-1	19	18	-9	-22	x
SMILES	Mdm2-MdmX inh	Beta apoptosis	T cruzi inh	Calb FLC	CSC inhib	SKKanGAS inh	Mdm2-MdmX conf	others
Cc1ccccc1-c1nc2cc(Cl)ccc2c(=O)o1	52*	-1	-10	-1	10	2	50*	FLuc counter=76*
Cc1ccc(C)c(N2CCN(S(=O)(=O)c3c(C)noc3/C=C/N(C)C)CC2)c1	56*	-2	17	9	41	26	28
CC(C)NC(=O)c1cc(-c2ccc(Br)cc2)on1	-203	1	1	-3	-12	-2	x
COc1c(-c2ccccc2)oc2c(ccc3occc32)c1=O	5	2	x	x	x	x	x
Cn1c(=O)c2c(nc(NCC3CCCC(CN)C3)n2Cc2ccc(Cl)cc2Cl)n(C)c1=O (stereo not drawn)	58*	27	-8	-13	47	-1	42*	FLuc counter=65*
CCc1ccc(NC(=O)c2cnc(N3CCN(c4ccccn4)CC3)c3ccccc23)cc1	64*	44	60*	0	19	8	56*	FLuc counter=60*
Cn1nnnc1Sc1ncnc2scc(-c3cc4ccccc4o3)c12	100*	89*	x	x	115*	x	99*	FLuc counter=51*
CC(CC(=O)NCCc1ccc(Cl)cc1)S(=O)(=O)c1ccc2c(c1)NC(=O)CO2 (stereo not drawn)	23	2	4	-27	-5	4	x
CCN(CC)C1CCN(C(=O)c2ccc(OC3CCN(CCc4ccccc4)CC3)cc2)C1 (stereo not drawn)	56*	1	20	-7	3	5	44*	FLuc counter=74*
Cc1ccc(S(=O)(=O)Nc2ncnc3sc(C)c(C)c23)cc1	-9	-3	x	x	x	x	x
O=C(CCCN1C(=O)/C(=C/c2cccc(Br)c2)SC1=S)Nc1ccccn1	69*	-21	18	14	44	28	84*	FLuc counter=31
COc1ccc(NC(=O)N(C)C[C@H]2Oc3ccc(NC(=O)CCN4CCOCC4)cc3C(=O)N([C@@H](C)CO)C[C@H]2C)cc1	-11	0	x	x	x	x	x
